ChEMBL document CHEMBL4819099, “A biphenyl inhibitor of eIF4E targeting an internal binding site enables the design of cell-permeable PROTAC-degraders” (Eur J Med Chem, 2021)
Activity calls are given as the source filed them. The calls are words filed in the database; no cut-off is given here.

Tests used:
[1] = molecular target: Protein cereblon/Sal-like protein 4 (Homo sapiens) (UniProt Q96SW2+Q9UJQ4); experiment: Protac activity at CRBN/SALL4 in human Kelly cells assessed as induction of SALL4 degradation by measuring downregulation of SALL4 protein expression at 1 uM measured after 5 hrs by proteomics analysis based LC-MS analysis; type: cell-based
Method in brief: (§1)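 Kelly cells given 1 μM compound or DMSO (biological triplicate) for 5 h; urea/EPPS pH 8.5 lysis, 100 μg protein reduced, alkylated, digested, TMT-labelled, high-pH reverse-phase fractionated into 96 fractions; LC-MS over a 190 min 9-32% acetonitrile gradient with MS3-based TMT quantification with real-time search; change relative to DMSO.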

[2] = molecular target: Protein cereblon/Zinc finger protein 692 (Homo sapiens) (UniProt Q96SW2+Q9BU19); experiment: Protac activity at CRBN/ZNF692 in human Kelly cells assessed as induction of ZNF692 degradation by measuring downregulation of ZNF692 protein expression at 1 uM measured after 5 hrs by proteomics analysis based LC-MS analysis; type: cell-based; method in brief: as §1
[3] = molecular target: Protein cereblon/Zinc finger protein 827 (Homo sapiens) (UniProt Q96SW2+Q17R98); experiment: Protac activity at CRBN/ZNF827 in human Kelly cells assessed as induction of ZNF827 degradation by measuring downregulation of ZNF827 protein expression at 1 uM measured after 5 hrs by proteomics analysis based LC-MS analysis; type: cell-based; method in brief: as §1
Protein cereblon = Protein cereblon (Homo sapiens, UniProt Q96SW2); experiment: Binding affinity to Cereblon in human Flp293T cells transfected with BRD4(BD2)-GFP fusion protein and mCherry reporter assessed as inhibition of dBET6-induced BRD4(BD2) degradation after 5 hrs fluorescence based analysis; type: cell-based, Flp-In-293
Method in brief: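 Flp293T cells stably expressing BRD4_BD2-GFP plus mCherry reporter, seeded a day earlier in FluoroBrite DMEM/10% FBS; compounds in dose response co-dosed with 100 nM dBET6 (0.5% DMSO), 5 h. […] Lenalidomide positive control.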

[4] = molecular target: T1, Protein cereblon/Eukaryotic translation initiation factor 4E (Homo sapiens) (UniProt P06730+Q96SW2); experiment: Protac activity at CRBN/eIF4E in human Kelly cells assessed as induction of eIF4E degradation by measuring downregulation of eIF4E protein expression at 1 uM measured after 5 hrs by proteomics analysis based LC-MS analysis; type: cell-based; method in brief: as §1
[5] = molecular target: T1, Protein cereblon/Eukaryotic translation initiation factor 4E (Homo sapiens); experiment: Protac activity at CRBN/eIF4E in human HEK293T cells assessed as induction of eIF4E ubiquitination at 1 uM in presence of 26S proteasome inhibitor, Bortezomib by Western blot analysis; type: cell-based
Method in brief: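 HEK293T cells incubated with 1 μM PROTAC plus 100 nM bortezomib; eIF4E ubiquitination compared with bortezomib-alone and DMSO-treated cells.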

[6] = molecular target: T1, Protein cereblon/Eukaryotic translation initiation factor 4E (Homo sapiens); experiment: Protac activity at CRBN/eIF4E in human HEK293T cells assessed as induction of intracellular eIF4E degradation at 0.1 to 10 uM measured after 24 hrs by Western blot analysis; type: cell-based; conditions: dose 0.1-10 µM
Method in brief: (§2)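 HEK293T cells exposed either to 0.1-10 μM PROTAC for 24 h or to 1 μM PROTAC for 0.5 to 24 h, DMSO-treated cells alongside; eIF4E level assessed by immunoblotting.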

[7] = molecular target: T1, Protein cereblon/Eukaryotic translation initiation factor 4E (Homo sapiens); experiment: Protac activity at CRBN/eIF4E in human HEK293T cells assessed as induction of intracellular eIF4E degradation at 1 uM measured after 0.5 to 24 hrs by Western blot analysis; type: cell-based; conditions: time 0.5-24 hrs; method in brief: as §2
HeLa = experiment: Cytotoxicity activity against human HeLa cells assessed as cell killing at 10 uM measured after 24 hrs by CellTiter Glo luminescence assay; type: functional
Method in brief: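 HeLa cells in 4.5 g/L glucose DMEM, 10% FBS, 1% pen/strep, 5x10³ cells/well; medium replaced 24 h post-seeding with drug-containing medium at equal DMSO. CellTiter-Glo luminescence read, normalized to DMSO control; at least two experiments, triplicates.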

MCF7 [8] = experiment: Cytotoxicity against human MCF7 cells assessed as reduction in cell viability after 24 hrs by Cell specific bioluminescence imaging (CS-BLI) assay; conditions: MCF7, 24 h
MM1.S [9] = experiment: Cytotoxicity against human MM1.S cells assessed as reduction in cell viability after 48 hrs by Cell specific bioluminescence imaging (CS-BLI) assay
MM1.S [10] = experiment: Cytotoxicity against human MM1.S cells assessed as reduction in cell viability after 72 hrs by Cell specific bioluminescence imaging (CS-BLI) assay
MCF7 [11] = experiment: Cytotoxicity against human MCF7 cells assessed as reduction in cell viability after 72 hrs by Cell specific bioluminescence imaging (CS-BLI) assay; conditions: MCF7, 72 h
MCF7 [12] = experiment: Cytotoxicity against human MCF7 cells assessed as reduction in cell viability after 48 hrs by Cell specific bioluminescence imaging (CS-BLI) assay; conditions: MCF7, 48 h
MM1.S [13] = experiment: Cytotoxicity against human MM1.S cells assessed as reduction in cell viability after 24 hrs by Cell specific bioluminescence imaging (CS-BLI) assay

Sequence of Protein cereblon (Q96SW2 whole entry, the tested form may be a part): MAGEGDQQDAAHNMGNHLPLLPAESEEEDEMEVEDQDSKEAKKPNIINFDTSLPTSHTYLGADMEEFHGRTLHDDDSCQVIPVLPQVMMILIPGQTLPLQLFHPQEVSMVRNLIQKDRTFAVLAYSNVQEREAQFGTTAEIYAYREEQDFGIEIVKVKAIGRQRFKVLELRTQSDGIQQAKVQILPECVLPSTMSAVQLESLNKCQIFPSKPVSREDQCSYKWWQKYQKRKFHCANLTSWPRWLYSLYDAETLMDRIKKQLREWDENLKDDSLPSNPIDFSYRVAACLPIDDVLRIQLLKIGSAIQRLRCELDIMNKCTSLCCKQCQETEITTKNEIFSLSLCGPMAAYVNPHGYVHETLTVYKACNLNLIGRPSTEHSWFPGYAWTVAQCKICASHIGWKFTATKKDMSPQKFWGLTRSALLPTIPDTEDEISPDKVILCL
T1 sequence (P06730 whole entry, looked up): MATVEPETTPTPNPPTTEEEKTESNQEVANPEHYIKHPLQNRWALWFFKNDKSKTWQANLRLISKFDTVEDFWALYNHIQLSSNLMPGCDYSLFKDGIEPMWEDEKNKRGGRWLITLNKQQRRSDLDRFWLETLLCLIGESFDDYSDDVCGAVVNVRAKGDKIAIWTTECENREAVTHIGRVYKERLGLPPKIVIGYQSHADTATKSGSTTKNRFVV
T1 sequence (Q96SW2 whole entry, looked up): as the sequence (Q96SW2 whole entry, the tested form may be a part) above
Sequence of Protein cereblon/Zinc finger protein 827 (Homo sapiens) (Q17R98 whole entry, looked up, the tested form may be a part): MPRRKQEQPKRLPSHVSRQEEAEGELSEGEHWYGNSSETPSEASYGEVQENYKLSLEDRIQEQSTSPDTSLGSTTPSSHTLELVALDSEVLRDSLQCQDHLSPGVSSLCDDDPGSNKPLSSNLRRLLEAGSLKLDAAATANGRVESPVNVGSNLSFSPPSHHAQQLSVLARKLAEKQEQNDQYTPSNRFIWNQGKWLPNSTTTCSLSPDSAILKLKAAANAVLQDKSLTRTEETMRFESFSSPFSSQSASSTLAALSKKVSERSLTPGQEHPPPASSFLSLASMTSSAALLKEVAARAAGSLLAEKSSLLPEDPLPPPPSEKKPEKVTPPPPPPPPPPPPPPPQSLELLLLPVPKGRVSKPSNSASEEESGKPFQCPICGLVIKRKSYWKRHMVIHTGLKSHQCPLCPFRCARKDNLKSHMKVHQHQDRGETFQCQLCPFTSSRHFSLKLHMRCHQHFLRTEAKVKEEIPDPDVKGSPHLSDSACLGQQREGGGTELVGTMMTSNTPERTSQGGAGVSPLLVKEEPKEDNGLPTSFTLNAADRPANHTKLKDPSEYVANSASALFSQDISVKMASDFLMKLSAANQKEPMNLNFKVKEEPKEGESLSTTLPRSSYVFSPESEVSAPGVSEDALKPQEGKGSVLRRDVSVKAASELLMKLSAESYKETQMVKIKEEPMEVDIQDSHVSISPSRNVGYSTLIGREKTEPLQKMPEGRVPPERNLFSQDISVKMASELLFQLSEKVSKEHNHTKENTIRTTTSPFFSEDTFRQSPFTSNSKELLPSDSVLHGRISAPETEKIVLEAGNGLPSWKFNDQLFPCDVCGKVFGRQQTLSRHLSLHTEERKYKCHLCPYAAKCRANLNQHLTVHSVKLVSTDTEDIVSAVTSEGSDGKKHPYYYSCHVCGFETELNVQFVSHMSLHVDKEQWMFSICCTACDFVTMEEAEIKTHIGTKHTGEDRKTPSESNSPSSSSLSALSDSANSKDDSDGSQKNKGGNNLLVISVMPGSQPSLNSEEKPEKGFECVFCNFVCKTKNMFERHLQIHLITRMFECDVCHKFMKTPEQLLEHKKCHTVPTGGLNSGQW
Sequence of Protein cereblon/Zinc finger protein 827 (Homo sapiens) (Q96SW2 whole entry, looked up, the tested form may be a part): as the sequence (Q96SW2 whole entry, the tested form may be a part) above
Sequence of Protein cereblon/Zinc finger protein 692 (Homo sapiens) (Q96SW2 whole entry, looked up): as the sequence (Q96SW2 whole entry, the tested form may be a part) above
Sequence of Protein cereblon/Zinc finger protein 692 (Homo sapiens) (Q9BU19 whole entry, looked up): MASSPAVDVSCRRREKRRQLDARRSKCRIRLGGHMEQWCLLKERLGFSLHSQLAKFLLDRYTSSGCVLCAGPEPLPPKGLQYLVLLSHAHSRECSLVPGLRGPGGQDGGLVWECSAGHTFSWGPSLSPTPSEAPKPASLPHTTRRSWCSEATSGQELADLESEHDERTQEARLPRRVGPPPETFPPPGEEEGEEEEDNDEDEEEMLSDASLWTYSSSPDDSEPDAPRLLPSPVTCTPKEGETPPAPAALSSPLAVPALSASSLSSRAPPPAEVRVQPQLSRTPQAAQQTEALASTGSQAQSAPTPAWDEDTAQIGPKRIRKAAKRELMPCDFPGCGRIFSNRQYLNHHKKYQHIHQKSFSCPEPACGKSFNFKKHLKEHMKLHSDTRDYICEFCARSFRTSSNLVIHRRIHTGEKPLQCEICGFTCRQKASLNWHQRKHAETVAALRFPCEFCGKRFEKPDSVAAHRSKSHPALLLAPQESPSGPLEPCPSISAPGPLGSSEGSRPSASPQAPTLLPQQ
Sequence of Protein cereblon/Sal-like protein 4 (Homo sapiens) (Q96SW2 whole entry, looked up): as the sequence (Q96SW2 whole entry, the tested form may be a part) above
Sequence of Protein cereblon/Sal-like protein 4 (Homo sapiens) (Q9UJQ4 whole entry, looked up): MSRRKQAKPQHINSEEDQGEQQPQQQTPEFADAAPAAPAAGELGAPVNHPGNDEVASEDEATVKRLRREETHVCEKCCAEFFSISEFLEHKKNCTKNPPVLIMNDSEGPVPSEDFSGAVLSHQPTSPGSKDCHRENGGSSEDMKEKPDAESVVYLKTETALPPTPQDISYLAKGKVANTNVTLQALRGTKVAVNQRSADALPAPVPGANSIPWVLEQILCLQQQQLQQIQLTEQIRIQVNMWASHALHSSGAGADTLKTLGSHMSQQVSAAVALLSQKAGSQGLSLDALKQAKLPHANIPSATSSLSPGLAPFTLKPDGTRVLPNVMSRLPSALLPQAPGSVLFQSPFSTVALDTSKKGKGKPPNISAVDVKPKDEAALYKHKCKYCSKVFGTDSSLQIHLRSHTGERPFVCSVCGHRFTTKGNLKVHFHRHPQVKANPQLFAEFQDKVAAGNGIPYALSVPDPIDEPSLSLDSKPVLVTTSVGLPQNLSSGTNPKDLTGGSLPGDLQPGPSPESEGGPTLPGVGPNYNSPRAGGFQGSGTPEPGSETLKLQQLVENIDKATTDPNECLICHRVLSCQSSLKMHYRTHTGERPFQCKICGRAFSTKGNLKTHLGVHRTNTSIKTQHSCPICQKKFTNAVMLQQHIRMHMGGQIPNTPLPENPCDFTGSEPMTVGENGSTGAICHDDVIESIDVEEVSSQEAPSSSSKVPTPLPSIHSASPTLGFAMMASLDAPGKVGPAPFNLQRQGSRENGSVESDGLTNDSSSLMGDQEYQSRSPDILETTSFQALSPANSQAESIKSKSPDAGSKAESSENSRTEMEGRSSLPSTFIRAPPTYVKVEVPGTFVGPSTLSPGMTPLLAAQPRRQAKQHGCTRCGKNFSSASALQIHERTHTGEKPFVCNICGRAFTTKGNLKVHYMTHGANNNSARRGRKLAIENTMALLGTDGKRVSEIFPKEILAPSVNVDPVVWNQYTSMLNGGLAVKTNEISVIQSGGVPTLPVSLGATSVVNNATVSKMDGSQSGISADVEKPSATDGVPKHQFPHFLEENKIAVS

C/C(=N\Nc1nc(-c2ccc(-c3ccccc3)cc2)cs1)C(=O)NCCCCNc1cccc2c1C(=O)N(C1CCC(=O)NC1=O)C2=O (configuration not stated)
Activity [1]: Active
Activity [2]: Active
Activity [3]: Active
IC50 (Protein cereblon): 1.6 µM
Activity [4]: inactive

C/C(=N\Nc1nc(-c2ccc(Cl)c(Cl)c2)c(CC(=O)NCCNc2cccc3c2C(=O)N(C2CCC(=O)NC2=O)C3=O)s1)C(=O)OCOC(=O)C(C)(C)C (configuration not stated)
Activity [5]: inactive
Activity [6]: inactive
Activity [7]: inactive
IC50 (Protein cereblon): 20.7 µM

C/C(=N\Nc1nc(-c2ccc(-c3ccccc3)cc2)cs1)C(=O)NCCCNc1cccc2c1C(=O)N(C1CCC(=O)NC1=O)C2=O (configuration not stated)
Activity (HeLa): 50%

C/C(=N\Nc1nc(-c2ccc(-c3ccccc3)cc2)cs1)C(=O)NCCNc1cccc2c1C(=O)N(C1CCC(=O)NC1=O)C2=O (configuration not stated)
Activity [5]: inactive
Activity [6]: inactive
Activity (HeLa): 50%
Activity [7]: inactive

O=C(O)C(Cc1ccccc1[N+](=O)[O-])=NNc1nc(-c2ccc(Cl)c(Cl)c2)cs1
IC50 (MCF7 [8]): 71.2 µM
IC50 (MM1.S [9]): 18.7 µM
IC50 (MM1.S [10]): 15.6 µM
IC50 (MCF7 [11]): 35.1 µM
IC50 (MCF7 [12]): 43.1 µM
IC50 (MM1.S [13]): 22.6 µM

O=C1CCC(N2C(=O)c3cccc(NCCCCNC(=O)/C(=N\Nc4nc(-c5ccc(-c6ccccc6)cc5)cs4)c4ccccc4[N+](=O)[O-])c3C2=O)C(=O)N1 (configuration not stated)
IC50 (Protein cereblon): 13 µM

O=C(COc1cccc2c1C(=O)N(C1CCC(=O)NC1=O)C2=O)NCCCCNC(=O)Cc1sc(N/N=C(\Cc2ccccc2[N+](=O)[O-])C(=O)O)nc1-c1ccc(Cl)c(Cl)c1 (configuration not stated)
Activity (Protein cereblon; Flp-In-293): inactive
